Results as given in ChEMBL document CHEMBL2040750, “Hybrids of ravuconazole: synthesis and biological evaluation” (2012).
Converted amounts (≈) assume the structure as drawn. The source made the active and inactive calls. No cut-off for these calls is given here.

Columns and labels:
Format in all cases: functional
[1] = test system: Staphylococcus aureus; experiment: Antibacterial activity Staphylococcus aureus NCIM 2079 at 100 ug/disc by agar-well diffusion assay; conditions: for zone of inhibition at 100 µg/disc: read-out: DIZ
Summary of the method: (§1)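 Agar-well diffusion screen against standard strains. Zone of inhibition is the read-out. Chloramphenicol, nystatin and ravuconazole were run as positive controls.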

[2] = test system: Escherichia coli; experiment: Antibacterial activity Escherichia coli NCIM 2109 at 100 ug/disc by agar-well diffusion assay; conditions: for zone of inhibition at 100 µg/disc: read-out: DIZ; summary of the method: as §1
[3] = test system: Bacillus subtilis; experiment: Antibacterial activity Bacillus subtilis NCIM 2250 at 100 ug/disc by agar-well diffusion assay; conditions: for zone of inhibition at 100 µg/disc: read-out: DIZ; summary of the method: as §1
[4] = test system: Pseudomonas aeruginosa; experiment: Antibacterial activity Pseudomonas aeruginosa NCIM 2036 at 100 ug/disc by agar-well diffusion assay; conditions: for zone of inhibition at 100 µg/disc: read-out: DIZ; summary of the method: as §1
[5] = test system: Aspergillus niger; experiment: Antifungal activity Aspergillus niger NCIM 545 at 100 ug/disc by agar-well diffusion assay; conditions: for zone of inhibition at 100 µg/disc: read-out: DIZ; summary of the method: as §1
[6] = test system: Candida albicans; experiment: Antifungal activity Candida albicans NCIM 3471 at 100 ug/disc by agar-well diffusion assay; conditions: for zone of inhibition at 100 µg/disc: read-out: DIZ; summary of the method: as §1
[7] = test system: Staphylococcus aureus; experiment: Antibacterial activity Staphylococcus aureus NCIM 2079 after 24 hrs by NCCLS method
Summary of the method: (§2)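 Broth microdilution MIC per NCCLS. Compounds dissolved in DMSO, serially diluted in growth medium, incubated at 37 °C. Read at 24 h for bacteria and 24–72 h for fungi. MIC90 taken as the first well with about 90% growth reduction relative to the drug-free well.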

[8] = test system: Escherichia coli; experiment: Antibacterial activity Escherichia coli NCIM 2109 after 24 hrs by NCCLS method; summary of the method: as §2
[9] = test system: Bacillus subtilis; experiment: Antibacterial activity Bacillus subtilis NCIM 2250 after 24 hrs by NCCLS method; summary of the method: as §2
[10] = test system: Pseudomonas aeruginosa; experiment: Antibacterial activity Pseudomonas aeruginosa NCIM 2036 after 24 hrs by NCCLS method; summary of the method: as §2
[11] = test system: Aspergillus niger; experiment: Antifungal activity Aspergillus niger NCIM 545 after 24 to 72 hrs by NCCLS method; summary of the method: as §2
[12] = test system: Candida albicans; experiment: Antifungal activity Candida albicans NCIM 3471 after 24 to 72 hrs by NCCLS method; summary of the method: as §2

Row | Compound | zone of inhibition at 100 µg/disc [1] | zone of inhibition at 100 µg/disc [2] | zone of inhibition at 100 µg/disc [3] | zone of inhibition at 100 µg/disc [4] | zone of inhibition at 100 µg/disc [5] | zone of inhibition at 100 µg/disc [6] | MIC ([7]; NCIM 2079, 24 h) | MIC ([8]; NCIM 2109, 24 h) | MIC ([9]; NCIM 2250, 24 h) | MIC ([10]; NCIM 2036, 24 h) | MIC [11] | MIC [12] | diameter of the inhibition zone (DIZ) [1] | diameter of the inhibition zone (DIZ) [6] | MIC [7] | diameter of the inhibition zone (DIZ) [3] | diameter of the inhibition zone (DIZ) [4] | MIC [8] | MIC [9] | MIC [10] | further results
1 | Fc1ccc(/C(Cn2cncn2)=N\Nc2nc(-c3ccc(F)cc3)cs2)cc1 | 16.1 mm | 21.5 mm | 24.4 mm | 24.1 mm | 20.4 mm | 16.3 mm | 64 mg/L (≈ 161 µM) | 32 mg/L (≈ 80.7 µM) | 32 mg/L (≈ 80.7 µM) | 32 mg/L (≈ 80.7 µM) | 16 mg/L (≈ 40.4 µM) | 64 mg/L (≈ 161 µM) | – | – | – | – | – | – | – | – | –
2 | FC(F)(F)c1cc(/C(Cn2cncn2)=N\Nc2nc(-c3ccc(Br)cc3)cs2)cc(C(F)(F)F)c1 | – | 17 mm | 10.1 mm | 20.4 mm | – | – | – | > 64 mg/L | > 64 mg/L | 32 mg/L (≈ 55.6 µM) | inactive | inactive | inactive | inactive | inactive | – | – | – | – | – | diameter of the inhibition zone (DIZ) [5]: inactive
3 | NYSTATIN | – | – | – | – | – | – | – | – | – | – | 16 mg/L | 16 mg/L | – | – | – | – | – | – | – | – | inhibition zone (IZ) [5]: 21.6 mm; inhibition zone (IZ) [6]: 23.3 mm
4 | O=[N+]([O-])c1ccc(-c2csc(N/N=C(/Cn3cncn3)c3cc(C(F)(F)F)cc(C(F)(F)F)c3)n2)cc1 | – | 11.1 mm | – | – | – | – | – | – | – | – | inactive | inactive | inactive | inactive | inactive | inactive | inactive | inactive | inactive | inactive | diameter of the inhibition zone (DIZ) [5]: inactive
5 | Clc1ccc(-c2csc(N/N=C(/Cn3cncn3)c3ccc(Br)cc3)n2)cc1 | 13.1 mm | – | 17.3 mm | 21.7 mm | 16.7 mm | 16.2 mm | > 64 mg/L | – | 64 mg/L (≈ 135 µM) | 32 mg/L (≈ 67.5 µM) | 32 mg/L (≈ 67.5 µM) | 64 mg/L (≈ 135 µM) | – | – | – | – | – | inactive | – | – | diameter of the inhibition zone (DIZ) [2]: inactive
6 | Fc1ccc(-c2csc(N/N=C(/Cn3cncn3)c3ccc(Cl)cc3)n2)cc1 | 25.7 mm | 13.9 mm | 16.8 mm | – | 18.8 mm | 19.1 mm | 32 mg/L (≈ 77.5 µM) | > 64 mg/L | 64 mg/L (≈ 155 µM) | – | 32 mg/L (≈ 77.5 µM) | 32 mg/L (≈ 77.5 µM) | – | – | – | – | inactive | – | – | inactive | –
7 | O=[N+]([O-])c1ccc(-c2csc(N/N=C(/Cn3cncn3)c3ccc(Cl)cc3)n2)cc1 | – | 10.6 mm | 12.2 mm | – | 14.5 mm | 11.7 mm | – | > 64 mg/L | > 64 mg/L | – | > 64 mg/L | > 64 mg/L | inactive | – | inactive | – | inactive | – | – | inactive | –
8 | O=[N+]([O-])c1ccc(-c2csc(N/N=C(/Cn3cncn3)c3ccc(F)cc3)n2)cc1 | – | 10.9 mm | – | – | 9.44 mm | – | – | > 64 mg/L | – | – | > 64 mg/L | inactive | inactive | inactive | inactive | inactive | inactive | – | inactive | inactive | –
9 | O=[N+]([O-])c1ccc(/C(Cn2cncn2)=N\Nc2nc(-c3ccc(Cl)cc3)cs2)cc1 | 14.2 mm | – | 15.8 mm | – | – | – | > 64 mg/L | – | 64 mg/L (≈ 145 µM) | – | inactive | inactive | – | inactive | – | – | inactive | inactive | – | inactive | diameter of the inhibition zone (DIZ) [2]: inactive; diameter of the inhibition zone (DIZ) [5]: inactive
10 | Clc1ccc(/C(Cn2cncn2)=N\Nc2nc(-c3ccc(Br)cc3)cs2)cc1 | 19.1 mm | – | – | 23.9 mm | 18.6 mm | – | 64 mg/L (≈ 135 µM) | – | – | 32 mg/L (≈ 67.5 µM) | 64 mg/L (≈ 135 µM) | inactive | – | inactive | – | inactive | – | inactive | inactive | – | diameter of the inhibition zone (DIZ) [2]: inactive
11 | FC(F)(F)c1cc(/C(Cn2cncn2)=N\Nc2nc(-c3ccc(Cl)cc3)cs2)cc(C(F)(F)F)c1 | – | 13.2 mm | – | 26.8 mm | 19.1 mm | 17.6 mm | – | > 64 mg/L | – | 32 mg/L (≈ 60.3 µM) | 16 mg/L (≈ 30.1 µM) | 32 mg/L (≈ 60.3 µM) | inactive | – | inactive | inactive | – | – | inactive | – | –
12 | FC(F)(F)c1cc(/C(Cn2cncn2)=N\Nc2nc(-c3cc(C(F)(F)F)cc(C(F)(F)F)c3)cs2)cc(C(F)(F)F)c1 | – | 13.1 mm | – | – | 15.2 mm | 11.7 mm | – | – | – | – | 32 mg/L (≈ 50.6 µM) | 64 mg/L (≈ 101 µM) | inactive | – | inactive | inactive | inactive | inactive | inactive | inactive | –
13 | O=C(O)c1cn(C2CC2)c2cc(N3CCNCC3)c(F)cc2c1=O [CIPROFLOXACIN] | 28.4 mm | 26.2 mm | 26.7 mm | 30.9 mm | – | – | – | – | 16 mg/L (≈ 48.3 µM) | 16 mg/L (≈ 48.3 µM) | – | – | – | – | – | – | – | – | – | – | –
14 | FC(F)(F)c1cc(-c2csc(N/N=C(/Cn3cncn3)c3ccc(Br)cc3)n2)cc(C(F)(F)F)c1 | – | 11.4 mm | – | – | 10.9 mm | 13.9 mm | – | > 64 mg/L | – | – | > 64 mg/L | > 64 mg/L | inactive | – | inactive | inactive | inactive | – | inactive | inactive | –
15 | Fc1ccc(-c2csc(N/N=C(/Cn3cncn3)c3ccc(Br)cc3)n2)cc1 | 15.5 mm | – | 20.3 mm | – | 11.9 mm | 14.4 mm | 64 mg/L (≈ 140 µM) | – | 32 mg/L (≈ 70 µM) | – | > 64 mg/L | 64 mg/L (≈ 140 µM) | – | – | – | – | inactive | inactive | – | inactive | diameter of the inhibition zone (DIZ) [2]: inactive
16 | O=[N+]([O-])c1ccc(-c2csc(N/N=C(/Cn3cncn3)c3ccc(Br)cc3)n2)cc1 | – | 14 mm | – | – | – | – | – | > 64 mg/L | – | – | inactive | inactive | inactive | inactive | inactive | inactive | inactive | – | inactive | inactive | diameter of the inhibition zone (DIZ) [5]: inactive
17 | O=[N+]([O-])c1ccc(/C(Cn2cncn2)=N\Nc2nc(-c3ccc([N+](=O)[O-])cc3)cs2)cc1 | – | 10.8 mm | – | 20.8 mm | – | – | – | > 64 mg/L | – | 64 mg/L (≈ 142 µM) | inactive | inactive | inactive | inactive | inactive | inactive | – | – | inactive | – | diameter of the inhibition zone (DIZ) [5]: inactive
18 | O=[N+]([O-])c1ccc(/C(Cn2cncn2)=N\Nc2nc(-c3ccc(F)cc3)cs2)cc1 | – | – | 11.3 mm | – | 14.4 mm | 11.2 mm | – | – | > 64 mg/L | – | > 64 mg/L | > 64 mg/L | inactive | – | inactive | – | inactive | inactive | – | inactive | diameter of the inhibition zone (DIZ) [2]: inactive
19 | C[C@@H](c1nc(-c2ccc(C#N)cc2)cs1)[C@](O)(Cn1cncn1)c1ccc(F)cc1F [RAVUCONAZOLE] | – | – | – | – | 20.2 mm | 28.6 mm | – | – | – | – | 32 mg/L (≈ 73.1 µM) | 1 mg/L (≈ 2.29 µM) | inactive | – | inactive | inactive | inactive | inactive | inactive | inactive | diameter of the inhibition zone (DIZ) [2]: inactive
